Laboratory results taken from ChEMBL document CHEMBL4513216, “Probing the Open Global Health Chemical Diversity Library for Multistage-Active Starting Points for Next-Generation Antimalarials” (ACS Infect Dis, 2020).

assay: Toxicity liver stage against HepG2, at 10uM; assay type: cell-based; set-up: test concentration 10 uM, cell line HepG2-A16-CD81EGFP; conditions: human, HepG2-A16-CD81EGFP cells; read-out: INHIBITION
In short: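 Uninfected HepG2-A16-CD81EGFP cells, 3 × 10^3 per well, 1536-well, plated on prespotted compound at 10 μM final, parasite-free screening media added to match infected plates; puromycin 10 μM positive, DMSO 0.5% negative; run in parallel with 48 h PbLuc assay at 37 °C, 5% CO2; viability by CellTiter-Glo luminescence, normalized to controls.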

Structure (SMILES)	cytotoxicity at 10 µM [%]
COc1ccc(CN2CC[C@@]3(C2)[C@H](O)CN(C)S3(=O)=O)cc1F	-7.86
O=C1CN(C(=O)c2cc3c(F)cc(Br)cc3[nH]2)CCN1	0.0723
CCC(=O)N1CCC(c2nnc(Cn3cccn3)n2C2CC2)CC1	-12.6
Cc1ncc(CN(C)CC(O)c2ccc(OC(F)(F)F)cc2)s1 (stereo not given)	9.99
Cc1ccc(Cl)cc1NC(=O)Nc1c[nH]c(=O)[nH]c1=O	-7.58
Cn1cc(-c2nc(CNCCn3cccn3)cs2)cn1	-13
O=C(NCCc1cc(F)ccc1F)NCC(O)C1CC1 (stereo not given)	-2.99
CCc1ncc2c(n1)CN(C(C(N)=O)c1ccccc1)CC2 (stereo not given)	-2.35
O=C(C1CC(F)(F)C1)N1C[C@@H]2CN(Cc3ccoc3)CCO[C@@H]2C1	7.81
N#Cc1ccc(CN2CCN(c3ccncc3Cl)CC2=O)cc1	4.64
O=C(NC1CCCN(c2ccc(OC(F)F)cc2)C1)c1ccon1 (stereo not given)	-7
Cc1csc(CN2C[C@@H]3CN(S(C)(=O)=O)CCO[C@@H]3C2)n1	-98.3
Cc1ccc(-c2ccccc2CC2(C(=O)NC(C)C)CCCNC2)cc1 (stereo not given)	2.73
COc1ccc(C(=O)NCCCNc2ncccn2)cc1F	-10.5
Cc1cc(CNC(=O)CN2CCN(C(=O)OC(C)(C)C)CC2)ccc1F	-11.2
Cc1ccc(OCCCNC(=O)CN(C)c2ccc(C#N)cn2)cc1	4.01
CS(=O)(=O)N1CCO[C@@H]2CN(C(=O)C3CC(F)(F)C3)C[C@@H]2C1	6.19
CCn1nc2c(cc1=O)CN(CC(=O)Nc1nccs1)CC2	-4.74
CC(C)(C)OC(=O)N1CC(=O)N(CCc2ccccc2)CC(O)C1 (stereo not given)	-12.9
O=C(C1CCOC1)N1CCN(Cc2cccnc2)c2ncccc2C1 (stereo not given)	3.07
O=C(Cc1ccccn1)N1CCN2C[C@H](OCCN3CCCC3)C[C@H]2C1	-77.2
Cc1cccc(N2CCCC3(C2)CN(c2nncs2)CCO3)c1 (stereo not given)	9
COc1ccc(-c2cnc(N(C)C)nc2C2CN(C(C)=O)CCO2)cc1 (stereo not given)	-31.9

Structure (SMILES)	cytotoxicity at 10 µM [%]
CC(C)(O)CN1CCN(C(=O)c2sccc2C2CC2)CC1	5.37
O=C1COC2(CCN(C(=O)[C@H]3CCCO3)CC2)CN1Cc1ccccn1	-0.524
CC[C@H]1CN2CC[C@H]1C[C@@H]2CNCc1cccc(C#N)c1	5.96
O=C(NCCCn1cccn1)c1csc2c1CCCC2	-10.2
Cc1nc(N2CCN(C)CC2)ncc1C(=O)N1CC(C)(C)C(C)(O)C1 (stereo not given)	18.5
O=C(Cc1cccc(F)c1)NCCNCc1ccco1	-6.08
CCCn1nc(C)c(CNS(=O)(=O)NCc2ccccc2)c1C	-5.05
CCc1noc(C)c1C(=O)N(C)Cc1ncc(C)c(OC)c1C	-1.06
COc1ccc2c(c1)OCC(CNC(=O)NC(C)(C)C)C2 (stereo not given)	-8.54
CCOCC(O)CN1CCN(C(=O)Cc2ccccc2C)CC1 (stereo not given)	-3.43
COc1ccnc(NCC2CN(C3CC3)CCO2)n1 (stereo not given)	-7.97
Cc1ccc(CNCc2nccn2C)c(OC(C)(C)C)c1	-2.58
COc1ccc(C2CC(=O)Oc3cc(C)[nH]c(=O)c32)c(OC)c1 (stereo not given)	-3.4
O=C(NCC1(O)CCSC1)c1ccn(-c2ccccc2F)n1 (stereo not given)	2.88
COc1cccc(CNc2c(C)cnc3c2c(=O)n(C)c(=O)n3C)c1	21.1
Cn1ccc(CN2CCC(CO)CC2)cc1=O	5.1
CCC(Nc1nc(C(C)C)nc2c1cnn2C)c1ccncc1 (stereo not given)	-48
CCN(CC1CCOC1)C(=O)Nc1ccc(OCC(F)(F)F)nc1 (stereo not given)	-11.3
O=C(C1CCOC1)N1CCC2(CCCNC2)CC1 (stereo not given)	-1.74
c1cc(-c2n[nH]c(CNc3nnc(C4CC4)o3)n2)ccn1	-2.59
Cc1sc(-n2cnnn2)c(C(=O)NC(C)C)c1C	2.83
CCc1csc(C2CCCN(C(=O)c3ccnc(N(C)C)c3)C2)n1 (stereo not given)	-6.81
